Reference: ChEMBL document CHEMBL2163304, “Strynuxlines A and B, alkaloids with an unprecedented carbon skeleton from Strychnos nux-vomica” (J Nat Prod, 2012)
pIC50: −log10 of the molar value.

What was measured:
Type in all cases: functional, cell-based
A549 = test: Cytotoxicity against human A549 cells after 48 hrs by MTT assay; settings: A549, 48 h
Summary of the method: (§1)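 Human tumour cells were seeded in 96-well plates at an initial density of 1 × 10^5 cells/mL. Adherent lines were allowed to attach for 12 h before dosing, and HL-60 suspension cells were seeded just before dosing. Cells were exposed to […], 0.32, 1.6, 8 and 40 μM for 48 h, in triplicate, with cisplatin and paclitaxel as positive controls. Viability was read by MTT and growth curves were plotted.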

MCF7 = test: Cytotoxicity against human MCF7 cells after 48 hrs by MTT assay; settings: MCF7, 48 h; summary of the method: as §1
SW480 = test: Cytotoxicity against human SW480 cells after 48 hrs by MTT assay; settings: SW480, 48 h; summary of the method: as §1
HL-60 = test: Cytotoxicity against human HL60 cells after 48 hrs by MTT assay; settings: HL-60, 48 h; summary of the method: as §1
SMMC-7721 = test: Cytotoxicity against human SMMC7721 cells after 48 hrs by MTT assay; settings: SMMC-7721, 48 h; summary of the method: as §1

SMILES	pIC50 (A549)	pIC50 (MCF7)	pIC50 (SW480)	pIC50 (HL-60)	pIC50 (SMMC-7721)
COc1ccc2c(c1)[C@@]13CCN4CC5=CCO[C@H]6CC(=O)N2[C@H]1[C@H]6[C@H]5C[C@H]43	< 4.40	< 4.40	< 4.40	< 4.40	< 4.40
O=C1C[C@H]2C3=CCO[C@H]4CC(=O)n5c(c(c6ccccc65)CCN1C3)[C@H]42 [STRYNUXLINE B]	4.74	4.95	4.72	4.78	4.80
O=C1C[C@@H]2OCC=C3CN4CC[C@]56c7ccccc7N1[C@H]5[C@H]2[C@H]3C[C@]46O [PSEUDOSTRYCHNINE]	< 4.40	< 4.40	< 4.40	< 4.40	< 4.40
COc1cc2c(cc1OC)[C@@]13CCN(C)CC4=CCO[C@H]5CC(=O)N2[C@H]1[C@H]5[C@H]4CC3=O [NOVACINE]	< 4.40	< 4.40	< 4.40	< 4.40	< 4.40
COc1cc2c(cc1OC)[C@@]13CCN4CC5=CCO[C@H]6CC(=O)N2[C@H]1[C@H]6[C@H]5C[C@]43O [PSEUDOBRUCINE]	< 4.40	< 4.40	< 4.40	< 4.40	< 4.40
COc1cc2c(cc1OC)[C@]13CCN4C/C(=C/CO)[C@H](C[C@H]41)C1=CCC(=O)N2[C@@H]13 [ISOBRUCINE]	< 4.40	< 4.40	< 4.40	< 4.40	< 4.40
COc1cc2c(cc1OC)[C@@]13CCN4CC5=CCO[C@H]6CC(=O)N2[C@H]1[C@H]6[C@H]5C[C@H]43 [BRUCINE]	< 4.40	< 4.40	< 4.40	< 4.40	< 4.40
CN1CC[C@]23C(=O)C[C@H]4C(=CCO[C@H]5CC(=O)N(c6ccccc62)[C@H]3[C@H]54)C1 [ICAJINE]	< 4.40	< 4.40	< 4.40	< 4.40	< 4.40
C/C=C1/CN2CC[C@@]34c5ccccc5N5/C=C6/[C@H]7C[C@@H]8N(CC[C@@]89c8ccccc8N(/C=C(/[C@H]1C[C@H]23)[C@H]54)[C@@H]69)C/C7=C/C [BISNORDIHYDROTOXIFERINE]	< 4.40	< 4.40	< 4.40	< 4.40	< 4.40
O=C1CC=C2[C@H]3C[C@@H]4N(CC[C@@]45c4ccccc4N1[C@@H]25)C/C3=C/CO [ISOSTRYCHNINE]	< 4.40	< 4.40	< 4.40	< 4.40	< 4.40
O=C1C[C@@H]2OCC=C3C[N+]4([O-])CC[C@]56c7ccccc7N1[C@H]5[C@H]2[C@H]3C[C@@H]64 (stereo not given in full)	< 4.40	< 4.40	< 4.40	< 4.40	< 4.40
O=C1C[C@@H]2OCC=C3CN4CC[C@]56c7ccccc7N1[C@H]5[C@H]2[C@H]3C[C@H]46 [STRYCHNINE]	< 4.40	< 4.40	< 4.40	< 4.40	< 4.40
COc1cc2c(cc1OC)[C@@]13CC[N+]4([O-])CC5=CCO[C@H]6CC(=O)N2[C@H]1[C@H]6[C@H]5C[C@@H]34 (stereo not given in full)	< 4.40	< 4.40	< 4.40	< 4.40	< 4.40
COc1ccc2c(c1)N1C(=O)C[C@@H]3OCC=C4CN5CC[C@]26[C@@H]5C[C@@H]4[C@@H]3[C@H]16	< 4.40	< 4.40	< 4.40	< 4.40	< 4.40
CN1CC[C@]23C(=O)C[C@H]4C(=CCO[C@H]5CC(=O)N(c6c(O)cccc62)[C@H]3[C@H]54)C1 [VOMICINE]	< 4.40	< 4.40	< 4.40	< 4.40	< 4.40
C[N+]12CC[C@@]34c5ccccc5N5C(=O)C[C@@H]6OCC=C(C1)[C@H](C[C@@H]32)[C@@H]6[C@H]54 (stereo not given in full) [STRYCHNINE METHIODIDE]	< 4.40	< 4.40	< 4.40	< 4.40	< 4.40
COc1cc2c3c4n(c2cc1OC)C(=O)C[C@@H]1OCC=C2CN(CC3)C(=O)C[C@@H]2[C@H]41 [STRYNUXLINE A]	4.77	4.91	4.88	5.15	5.03
COC1=C2CN(C)CC[C@]34C(=O)C[C@@H]2[C@H]2[C@H](CC(=O)N(c5ccccc53)[C@@H]24)OC1	< 4.40	< 4.40	< 4.40	< 4.40	< 4.40
